Test results as given in publication PMC11742495 (Breast Cancer Research : BCR, 2025).
Changes are numbered by the printed parent chain. Where two headings read alike, the source gives them in different places.

How the values were obtained:
WT ERα-SRC3 interaction = molecular target: T1, WT ERα-SRC3 interaction (Homo sapiens, UniProt P03372); test: cell-based; conditions: 1 nM E2, 48 h
T1 sequence (P03372 1-595): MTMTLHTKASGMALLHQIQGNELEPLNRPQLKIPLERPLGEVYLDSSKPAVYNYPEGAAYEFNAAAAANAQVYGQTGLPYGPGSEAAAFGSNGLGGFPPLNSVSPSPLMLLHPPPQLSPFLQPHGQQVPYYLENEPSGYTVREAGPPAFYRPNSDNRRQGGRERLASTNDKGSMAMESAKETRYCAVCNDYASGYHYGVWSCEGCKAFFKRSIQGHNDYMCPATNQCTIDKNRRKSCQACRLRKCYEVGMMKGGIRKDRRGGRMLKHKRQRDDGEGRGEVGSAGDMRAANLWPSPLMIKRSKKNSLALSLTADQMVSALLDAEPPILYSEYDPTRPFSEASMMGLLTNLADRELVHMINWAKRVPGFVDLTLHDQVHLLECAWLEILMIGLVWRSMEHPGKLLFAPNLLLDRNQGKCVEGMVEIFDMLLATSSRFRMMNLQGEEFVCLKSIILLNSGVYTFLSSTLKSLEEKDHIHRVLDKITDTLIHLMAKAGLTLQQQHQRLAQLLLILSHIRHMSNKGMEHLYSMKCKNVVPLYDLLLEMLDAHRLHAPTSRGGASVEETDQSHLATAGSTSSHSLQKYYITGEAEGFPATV

[1] = molecular target: T2, Y537S ERα-SRC3 interaction (Homo sapiens, UniProt P03372, Y537S); test: cell-based; type: cell-based; conditions: for IC50: 1 nM E2, 48 h
T2 sequence (P03372 1-595 Y537S): T1 sequence (P03372 1-595) with Y537S

[2] = cited from earlier work
endometrium = test: Uterine SERM agonist study; type: in vivo, BALB/c mice; conditions: ovariectomized mice, three days of treatment, with and without E2
Summary of the method: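 Adult ovariectomized BALB/c mice were randomized to 8 groups and dosed once daily for 3 consecutive days. Treatments: vehicle (0.2% Tween 80/0.5% CMC); E2 (0.1 mL of 0.1 µg/mL in 95% cottonseed oil/5% ethanol); test compound 50 mg/kg orally; reference SERM 50 mg/kg in vehicle; reference SERD 25 mg/kg in cottonseed oil/ethanol. Each active arm was run ± E2. Uteri were weighed, formalin-fixed, embedded and H&E-stained.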

[3] = test system: heterozygous, luciferase-tagged Y537S ESR1 MCF7 xenograft; test: Comparative murine xenograft study T6I-29-1A vs ICI; type: in vivo, NOD/SCID mice
[4] = difference between WT-SRC3 and Y537S-SRC3
[5] = 25 mg/kg, T6I-29-1A IP five times per week, ICI SC once per week, vs vehicle

C[C@@H]1Cc2c([nH]c3ccccc23)[C@@H](c2c(F)cc(NC3CN(CCCF)C3)cc2F)N1CC(F)(F)CO [Gir, giredestrant]
IC50 (WT ERα-SRC3 interaction; WT-SRC3 IC50 ± StDev): 0.68 ± 0.25 nM
IC50 (WT ERα-SRC3 interaction; WT-SRC3 Log(IC50) ± StDev): 0.676 nM
IC50 ([1]; Y537S-SRC3 IC50 ± StDev): 47.6 ± 11.4 nM
IC50 ([1]; Y537S-SRC3 Log(IC50) ± StDev): 47.9 nM
ΔIC50 [1, 4]: 46.95

C[C@@H]1Cc2c(ccc3[nH]ncc23)[C@@H](c2ccc(NC3CN(CCCF)C3)cn2)N1CC(F)(F)F [Cam, camizestrant]
ΔIC50 [1]: 44.67

CC/C(=C(\c1ccccc1)c1ccc(OCCN(C)C)cc1)c1ccccc1 [tamoxifen]
protein binding [2]: greater than 98%

CCNCCc1ccc(CN(CC)c2cc(OC)ccc2[C@@H]2CCc3cc(O)ccc3C2)cc1 [Rad1901, elacestrant]
ΔIC50 [1, 4]: 3560.03

Oc1ccc2c(c1)CC[C@H](c1ccccc1)[C@@H]2c1ccc(OCCN2CCCC2)cc1 [Laso, lasofoxifene]
ΔIC50 [1, 4]: 9.59

CC/C(=C(\c1ccc(O)cc1)c1ccc(OCCN(C)C)cc1)c1ccccc1 [Compound 4OHT, 4-hydroxytamoxifen]
endometrium thickness (endometrium): significantly increased width

C[C@]12CC[C@@H]3c4ccc(O)cc4C[C@@H](CCCCCCCCC[S+]([O-])CCCC(F)(F)C(F)(F)F)[C@H]3[C@@H]1CC[C@@H]2O (stereo partly shown) [ICI, fulvestrant]
tumor bioluminescent signal (IVIS) vs vehicle ([3]; 25 mg/kg SC once per week): no significant difference in bioluminescent signal
final uterine weights ([3]; 25 mg/kg, T6I-29-1A IP five times per week, ICI SC once per week): significantly decreased final uterine weights
survival [3, 5]: significantly prolonged
tumor growth (digital caliper) [3, 5]: significantly blunted tumor growth
ER target gene expression in tumors (RT-qPCR) ([3]; no significance noted): heightened
endometrium thickness (endometrium): diminished the thickness
